HSF1 activator: increases HSF-1 driven luciferase reporter signal; activation, % at 9 µM; NIH3T3-HGL HSF-1 luciferase reporter, MG132, 8 h; 100% = twice DMSO control signal; 300,000 tested, 1.7% active;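 active = mean replicate activation of at least 50% with a set share of replicates each reaching 50%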;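 also: 0% = median of the neutral control wells and 100% = twice that signal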
HIF act: HIF pathway transcriptional activation; U2OS HRE-luciferase reporter, luminescence; normalized: DMSO 0%, desferrioxamine 100%; activation, % at 7.5 µM (by protocol); 300,000 tested, 0.32% active;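 active = mean activation of at least 10% of the iron chelator positive control signal, with at least half of replicates also reaching 10%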
Calb FLC: C. albicans growth modulation with fluconazole. 300,000 tested, 0.57% active. growth inhibition, % (concentration not given with the values). C. albicans CaCi-2 + fluconazole, Alamar Blue growth, 48 h. AID 1979;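 active = growth inhibition above about 58% in most replicates, limit read from the data, passing the limit was not always enough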;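 also: all wells also contain fluconazole at 8 µg/ml as a sub-toxic cotreatment; 0% = median of DMSO wells and 100% = median of geldanamycin control wells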
HSF1 inhib: HSF1 inhibition; 300,000 tested, 0.77% active; NIH3T3-HGL HSE-luciferase, MG132-induced, luminescence 8 h; stronger effect = lower value; activity change, negative = inhibition, % at 7.5 µM (by protocol);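 active = more than half of replicate wells show activity change below -50%, luminescence cut by over half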;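 also: luciferase reports HSF-1 transcriptional activity via heat shock element; 0% = median of DMSO wells and -100% = zero luminescence signal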
T cruzi inh: blocks replication of Trypanosoma cruzi; T. cruzi beta-gal in NIH3T3, luminescence, 90 h; inhibition, % (no concentration beside the values); 300,000 tested, 1.4% active;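 active = mean inhibition across valid replicates above about 55%, limit read from the data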;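 also: signal also drops with host cell toxicity which is not excluded here; 0% = plate median of DMSO wells and 100% = zero luminescence signal; higher percent means less beta-gal luminescence so fewer parasites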
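System: mouse NIH/3T3 fibroblasts infected with β-gal-expressing T. cruzi Tulahuen C4 / Input: NIH/3T3 cells, 5,000 per well / Buffer or medium: Low-serum DMEM with 2% FBS / Probe or stimulus: 5000 reporter trypomastigotes per well / Schedule: ≥90 h infection period, 3 h prior cell attachment / Measured by: GalScreen luminescence, 60 min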
* hit, by the source's call; ? = inconclusive; · = no result given. Hits are enriched below; roughly 4.4% of the tested compounds scored in any of these assays.

SMILES	HSF1 activator	HIF act	Calb FLC	HSF1 inhib	T cruzi inh
Cc1ccc(NC2=NCCCS2)cc1Cl	25	0	-22	-9	33
O=[N+]([O-])c1ccc(C2[C@H]3C(c4ccccc4)=NC4(CCCCC4)N23)cc1 (stereo partly drawn)	16	-1	-19	1	-3
CC/C=C/CC(=O)N[C@@H](c1ccccc1)[C@@H](O)C(=O)O[C@H]1C[C@@]2(O)[C@@H](OC(=O)c3ccccc3)C3[C@](C)(C(=O)[C@H](OC(C)=O)C(=C1C)C2(C)C)[C@@H](O)C[C@H]1OC[C@@]31OC(C)=O (stereo partly drawn)	-12	1	3	-9	45
CCc1ccc(CN2CCN(Cc3ccc(SC)cc3)CC2)cc1	-8	0	-15	-6	70*
O=C(c1ccc(Cl)cc1)C1CCCN(Cc2ccc3c(c2)OCCO3)C1 (stereo not drawn)	-69	0	-29	-60*	34
CC(C)(C)NC(=O)NC(=O)CN1CC=C(c2ccccc2)CC1	61*	0	-2	12	-2
CC1=CC(=O)OC2CC3OC4C[C@@H](C)C5OC6CC7O[C@]8(C)C/C=C\C9OC%10CC%11OC(CC(C)CO)CC(O)[C@]%11(C)OC%10CC9OC8C[C@]7(C)O[C@]6(C)CCC5OC4C[C@]3(C)OC12 (stereo partly drawn)	·	0	-4	1	-9
COc1ccc2c(CN3CC=C(c4ccccc4)CC3)cc(=O)oc2c1	4	-1	-17	-4	-11
COc1ccc2ccc(O)c(CN3CC=C(c4ccccc4)CC3)c2c1	201*	1	-4	164	-22
CCOc1ccc([N+](=O)[O-])cc1CNCCc1ccccc1	-2	1	-42	-2	30
Cc1oc(-c2ccccc2Cl)nc1CN1C(=O)CN=C(c2ccccc2)c2ccccc21	95*	0	2	60	-8
CCCCCCOc1ccc(CN2CCN(C)CC2)cc1	-53	-2	21	?	68*
CCCCn1c(C)c(C(=O)OCC)c2c(CN3CCOCC3)c(O)ccc21	72*	0	-5	56	9
CCc1cc2c(s1)NC(=O)CN=C2c1cccs1	7	0	-3	-5	6
COc1cc(OC)c2c(c1)OCC1CON(C)C21 (stereo not drawn)	-81	0	2	-78*	-8
C/C=C(\C)C(=O)N[C@@H](c1ccccc1)[C@@H](O)C(=O)O[C@H]1C[C@@]2(O)[C@@H](OC(=O)c3ccccc3)C3[C@](C)(C(=O)[C@H](OC(C)=O)C(=C1C)C2(C)C)[C@H](O)C[C@H]1OC[C@@]31OC(C)=O (stereo partly drawn)	-6	0	7	-8	56*
CC1=C2[C@@H]3OC(=O)[C@H](C)C3CC[C@@]2(C)C=CC1=O (stereo partly drawn)	-4	-3	-7	2	-7
CCN1CCN(C(=O)Cc2c(C)n(C(=O)c3ccc(Cl)cc3)c3ccc(OC)cc23)CC1	-14	0	-21	-5	6
C=C(C)[C@@]12OC3(c4ccccc4)O[C@@H]1C1[C@@H]4O[C@]4(CO)[C@@H](O)[C@]4(O)C(=O)C(C)=C[C@H]4[C@@]1(O3)[C@H](C)[C@H]2OC(=O)/C=C/C=C/c1ccccc1 (stereo partly drawn)	-10	2	-2	-8	57*
Cc1nc2ccccc2c(=O)n1-c1cc([N+](=O)[O-])cc([N+](=O)[O-])c1	9	0	7	-1	55*
CC(=O)c1ccccc1NC(=O)C1C2CCC(O2)C1C(=O)O (stereo not drawn)	68*	0	-12	38	-10
CN1CCN(S(=O)(=O)c2cnc(Cl)c(Br)c2)CC1	9	0	1	-2	-29
Fc1c(F)c(F)c(N2CCNCC2)c(F)c1F	-1	0	-29	3	-5
CC(C)(C)n1cc(C(=O)c2ccc3ccccc3c2O)cn1	-74	0	10	-72*	18
CC12CN3CCN(CC(C3)/C1=N/NC(N)=O)C2	6	0	-3	-3	-7
SMILES	HSF1 activator	HIF act	Calb FLC	HSF1 inhib	T cruzi inh
COc1ccc(N=Nc2c(O)[nH]c(=S)[nH]c2=O)cc1	9	-2	26	-13	-16
COc1cccc(N=Nc2c(O)[nH]c(=S)[nH]c2=O)c1	103*	3	24	53	-50
COc1ccc(-n2c(C)cc(C(=O)C[N+]34CCN(CC3)CC4)c2C)cc1	2	-1	-5	-8	-14
Cc1ccc(C)c(NC(=S)NCCc2cnc[nH]2)c1	-6	0	0	-1	-2
C[n+]1c(-c2ccccc2)c2cc(N)ccc2c2ccc(N)cc21	-8	1	93*	0	62*
CC(=O)OC1(c2ccccc2)CCN(C)CC1(C)C (stereo not drawn)	-2	-1	12	-1	-3
Cc1cc(C(=O)N=Nc2c(O)n(C)c3ccccc23)c(C)o1	80*	2	-7	31	30
COc1ccc(N2CCN(C(CNC(=O)Oc3ccccc3)c3cccnc3)CC2)cc1 (stereo not drawn)	18	0	7	3	62*
CSc1nc(N)c(N=Nc2ccc([As](=O)(O)O)cc2)c(=O)[nH]1	2	-1	-1	-2	18
CN(C)CP(=O)(O)CN(C)C=O	0	0	-16	-4	2
COC(=O)C1=C(c2cc3ccccc3s2)C[C@@H]2CC[C@H]1N2C(=O)NCc1ccc(C(F)(F)F)cc1	-2	0	13	-1	57*
c1ccc2sc(C3CCNCC3)nc2c1	24	0	-8	-9	64*
O=[N+]([O-])c1ccc(C[n+]2c(-c3ccccc3)cc(-c3ccccc3)cc2-c2ccccc2)cc1	-3	0	107*	-5	52
CCc1ccc(C(=O)C23CN4CN(CN(C4)C2)C3)cc1	-3	0	-7	3	-6
COc1ccccc1-n1c(O)c(/C=N/N2CCCCC2)c(=O)n(-c2ccccc2OC)c1=S	-10	0	-1	0	-1
COc1cccc(CCNCc2cccc(C(F)(F)F)c2)c1	-12	-1	-2	-8	64*
CCCCn1c(O)c(C(C)=NCCCN(CC)CC)c(=O)[nH]c1=O	18	0	-11	0	58*
Cc1ccc(N2C(=O)NC(=O)/C(=C/c3cnn(-c4ccc(C)cc4)c3)C2=O)cc1	-75	0	-6	-70*	-1
CCCCCCCCCCCCCCCC[N+](C)(C)C	-5	1	102*	-2	47
CC(=O)O[C@@]12CO[C@@H]1C[C@H](OC1OCC(O)C(O)C1O)[C@@]1(C)C(=O)[C@H](O)C3=C(C)[C@@H](OC(=O)[C@H](O)[C@@H](NC(=O)c4ccccc4)c4ccccc4)C[C@@](O)([C@@H](OC(=O)c4ccccc4)C12)C3(C)C (stereo partly drawn)	0	0	-1	-4	6
CC/C(=C\C=C\[C@@H]1C=C[C@@H]2CCC[C@H]2[C@@H]1C(=O)c1ccc[nH]1)[C@@H]1O[C@@H]([C@@H](C)C(=O)O)CC[C@@H]1C	20	0	38	8	65*
CC1CN=C(Nc2ccccc2)S1 (stereo not drawn)	52*	0	10	8	-19
CCCCc1ncc(CN2CCCC(C(=O)c3ccc(SC)cc3)C2)[nH]1 (stereo not drawn)	-30	0	-6	-27	53
O=C(CSC1c2ccccc2-c2ccccc21)N/N=C/c1ccccc1O	10	9.9*	19	2	60*
O=C(c1n[nH]c(=O)c2ccccc12)N1CCC2(CC1)OCCO2	0	0	-11	-3	-1

Source: PubChem BioAssay (Broad Institute)
